Read-outs that look alike come from different tables or passages of the source.
Legend:
[1] = target: SARS-CoV-2 NP-RNA interaction (Severe acute respiratory syndrome coronavirus 2, UniProt P0DTC9); experiment: biochemical; type: biochemical; conditions: for inhibition rate of the NP-RNA interaction: compound at 50 μM
SARS-CoV-2 NP = SARS-CoV-2 NP (Severe acute respiratory syndrome coronavirus 2, UniProt P0DTC9); experiment: BLI binding of compounds to full-length NP
In short: (§1)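 Target was recombinant E. coli-expressed SARS-CoV-2 NP, either CTD or full-length (1–419). Protein at 0.39 mg/ml was biotinylated for 30 min at RT, then loaded at 100 μg/ml onto streptavidin sensors for 20 min. After a 60 s baseline, increasing test compound concentrations gave 120 s association and 300 s dissociation. Run in PBS/0.01% Tween-20 at 30 °C; double-reference subtracted; KD from a global 1:1 Langmuir fit.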

SARS-CoV-2 NP CTD = SARS-CoV-2 NP CTD (Severe acute respiratory syndrome coronavirus 2, UniProt P0DTC9); experiment: BLI binding of compounds to NP CTD
In short: as §1

SARS-CoV-2 NP NTD = SARS-CoV-2 NP NTD (Severe acute respiratory syndrome coronavirus 2, UniProt P0DTC9); experiment: BLI binding of compounds to NP NTD; conditions: NP NTD (residues 44 to 174)
[2] = target: RNA-induced LLPS of the NP (Severe acute respiratory syndrome coronavirus 2, UniProt P0DTC9); type: biochemical, SARS-CoV-2
NP NTD = conditions: read-out: Kd, NP NTD; via bio-layer interferometry assay; ref [28]; cited from earlier work

COc1ccc2cc([C@H](C)C(=O)O)ccc2c1 [naproxen]
inhibitory effect on NP-RNA interaction (in words) [1]: did not inhibit

CCOC(=O)c1c(CSc2ccccc2)n(C)c2cc(Br)c(O)c(CN(C)C)c12 [umifenovir]
inhibitory effect on NP-RNA interaction (in words) ([1]; HTRF, 50 μM): no inhibitory effect

CC(C)[N+]1(C)[C@@H]2CC[C@H]1C[C@@H](OC(=O)C(CO)c1ccccc1)C2 (some centres unmarked) [ipratropium bromide]
inhibitory effect on NP-RNA interaction (in words) ([1]; HTRF, 50 μM): neither compound affected

COc1ccc(CC(C)NCC(O)c2ccc(O)c(NC=O)c2)cc1 (centres unmarked) [formoterol]
inhibitory effect on NP-RNA interaction (in words) ([1]; HTRF, 50 μM): neither compound affected

O=C(O)c1cc(O)c2c(c1)[C@H]([C@H]1c3cc(C(=O)O)cc(O)c3C(=O)c3c(O[C@@H]4O[C@H](CO)[C@@H](O)[C@H](O)[C@H]4O)cccc31)c1cccc(O[C@@H]3O[C@H](CO)[C@@H](O)[C@H](O)[C@H]3O)c1C2=O [sennoside A]
IC50 [1]: 3170 ± 390 nM | inhibition rate of the NP-RNA interaction ([1]; HTRF): exceeding 98% | Kd (SARS-CoV-2 NP): 962 ± 19 nM | Kd (SARS-CoV-2 NP CTD): 1820 ± 30 nM | binding to NP NTD (SARS-CoV-2 NP NTD): neither sennoside A nor sennoside B bound | inhibition of RNA-induced LLPS of the NP [2]: relatively weaker activity

O=C(O)c1cc(O)c2c(c1)[C@@H]([C@H]1c3cc(C(=O)O)cc(O)c3C(=O)c3c(O[C@@H]4O[C@H](CO)[C@@H](O)[C@H](O)[C@H]4O)cccc31)c1cccc(O[C@@H]3O[C@H](CO)[C@@H](O)[C@H](O)[C@H]3O)c1C2=O [sennoside B]
IC50 [1]: 1050 ± 230 nM | inhibition rate of the NP-RNA interaction ([1]; HTRF): exceeding 98% | Kd (SARS-CoV-2 NP): 765 ± 12 nM | Kd (SARS-CoV-2 NP CTD): 529 ± 16 nM | binding to NP NTD (SARS-CoV-2 NP NTD): neither sennoside A nor sennoside B bound | inhibition of RNA-induced LLPS of the NP [2]: significantly inhibited

Cc1ccc(C(=O)Nc2ccc(S(=O)(=O)O)c3cc(S(=O)(=O)O)cc(S(=O)(=O)O)c23)cc1NC(=O)c1cccc(NC(=O)Nc2cccc(C(=O)Nc3cc(C(=O)Nc4ccc(S(=O)(=O)O)c5cc(S(=O)(=O)O)cc(S(=O)(=O)O)c45)ccc3C)c2)c1 [suramin]
Kd (NP NTD): 2740 nM

— paper PMC12082725 (Journal of Enzyme Inhibition and Medicinal Chemistry, 2025)
